Data on 19 compounds can be found in ChEMBL document CHEMBL3098049, “Concise synthesis and biological evaluation of 2-Aroyl-5-amino benzo[b]thiophene derivatives as a novel class of potent antimitotic agents” (J Med Chem, 2013).

Calls of active or inactive are those of the source. The calls are words filed in the database; no cut-off is given here. Some results are limits rather than exact numbers.

The target in experiment [1] is T1, Tubulin (Homo sapiens) (UniProt P68371+Q9H4B7+P0DPH7+P68366+Q13509+Q71U36+P04350+Q3ZCM7+P07437+P68363+Q9BQE3+Q6PEY2+Q13885+Q9BVA1+Q9BUF5). Put plainly: Displacement of [3H]-colchicine from tubulin (unknown origin) at 1 uM after 10 mins relative to control. The format is protein-complex assay. For orientation: Loss of bound radioactivity is the signal in a displacement assay; it reports binding, not function.

The target in experiment [2] is T1, Tubulin (Homo sapiens). Nature of the experiment: Displacement of [3H]-colchicine from tubulin (unknown origin) at 5 uM after 10 mins relative to control. The format is protein-complex assay.
The nature of experiment [3]: Inhibition of bovine brain tubulin polymerization preincubated for 15 mins followed by GTP addition measured for 20 mins by turbidometric analysis. On the set-up: species or system Bos taurus.
Experiment [4] can be described thus: Cytotoxicity against human CEM/0 cells assessed as growth inhibition after 48 hrs by coulter counting analysis. The format is functional, cell-based. To be noted: CCRF-CEM.
Experiment [5] in a line: Cytotoxicity against human Molt4/C8 cells assessed as growth inhibition after 48 hrs by coulter counting analysis. The format is functional, cell-based. To be noted: MOLT-4, 48 h. Put shortly: (§1)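 Cells suspended at (3−5) × 10⁵ cells/mL and mixed 1:1 with compound dilutions. Incubated 48 h at 37 °C, counted with a Coulter counter. IC₅₀ = concentration inhibiting proliferation by 50%. Mean of at least three independent experiments.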

Experiment [6] relates to L1210. Nature of the experiment: Cytotoxicity against mouse L1210 cells assessed as growth inhibition after 48 hrs by coulter counting analysis. The format is functional, cell-based. Conditions: L1210, 48 h. Put shortly: as §1
Experiment [7] can be described thus: Cytotoxicity against mouse FM3A/0 cells assessed as growth inhibition after 48 hrs by coulter counting analysis. The format is functional, cell-based. To be noted: FM3A/0, 48 h.
Experiment [8] concerns HeLa. Nature of the experiment: Cytotoxicity against human HeLa cells assessed as growth inhibition after 48 hrs by coulter counting analysis. The format is functional, cell-based.
In experiment [9] the test system is MNNG-HOS. Nature of the experiment: Antitumor activity against human MNNG-HOS cells xenografted in Balb/c-nu mouse assessed as reduction in tumor weight at 50 mg/kg, ip administered once every 3 days for 9 days measured after day 18. The format is functional, organism-based. Conditions: HOS-TE85. Details: dose 50 mg/kg. In outline:
(§2)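 MNNG/HOS osteosarcoma cells grown to exponential phase, suspended in FBS-free MEM (10⁷ cells/mL), 0.1 mL injected into back hypodermis of nude mice. At ~100 mm³, 12 mice randomised to three groups (vehicle, CA-4P in isotonic saline, test in 5% DMSO/olive oil). 50 mg/kg ip at 0.01 mL/g on days 0, 3, 6, 9. Tumour volume and body weight tracked; tumours excised and weighed day 18; […].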
Background: Xenograft models place foreign cells or tissue in a host animal.

The subject of experiment [10] is MNNG-HOS. Put plainly: Antitumor activity against human MNNG-HOS cells xenografted in Balb/c-nu mouse assessed as tumor growth inhibition at 50 mg/kg, ip administered once every 3 days for 9 days measured on day 18 relative to vehicle-treated control. Conditions: HOS-TE85, ip, route intraperitoneal, read-out: TGI. The format is functional. In outline:
as §2

Take `COc1cc2sc(C(=O)c3cc(OC)c(OC)c(OC)c3)c(C)c2cc1N`: the inhibition (usually the share of the control response that was lost under treatment) in [1] is 83%; in experiment [2] it was 95%. Further, the IC50 (commonly the concentration that inhibits the measured activity by half) in [3] came out at 680 nM; in experiment [4], 19 nM; in experiment [5] it was 16 nM; in experiment [6], 19 nM; in experiment [7], 17 nM.

On to `COc1cc(C(=O)c2cc3cc(NC(=O)CBr)cc(OC)c3s2)cc(OC)c1OC`, for which the IC50 in experiment [8] stood at 220 nM; in [4], 340 nM; in experiment [5], 360 nM; in experiment [6] it was 420 nM; in [7], 250 nM.

Regarding `CNc1cc(OC)c2sc(C(=O)c3cc(OC)c(OC)c(OC)c3)cc2c1`, the IC50 was determined as 66 nM in experiment [8], 74 nM in experiment [5], 67 nM in experiment [6] and 190 nM in [7].

As to `COc1ccc(C(=O)c2cc3cc(N)cc(OC)c3s2)cc1`, the IC50 was 6100 nM in experiment [4], 6500 nM in experiment [5], greater than 10000 nM in experiment [6] and greater than 10000 nM in [7].

Compound `COc1cc(C(=O)c2sc3ccccc3c2N)cc(OC)c1OC` returned an inhibition in experiment [2] of 39%. This compound displayed an IC50 in [3] of 4200 nM.

For the compound `COc1ccc(/C=C\c2cc(OC)c(OC)c(OC)c2)cc1OP(=O)(O)O` [FOSBRETABULIN DISODIUM], in [9], the outcome was Active. The inhibition in vivo at 50 mg/kg in [10] came to 32%.

`COc1cc(C(=O)c2cc3cc(NC(C)=O)cc(OC)c3s2)cc(OC)c1OC`: the IC50 came to 69 nM in experiment [8], 98 nM in experiment [5] and 340 nM in experiment [7].

Regarding `C=C(Br)C(=O)Nc1ccc2sc(C(=O)c3cc(OC)c(OC)c(OC)c3)cc2c1`, the IC50 was found to be 700 nM in [8]; 140 nM in experiment [4]; 270 nM in experiment [5]; 75 nM in experiment [6]; 170 nM in experiment [7].

On to `COc1cc(C(=O)c2sc3c(OC)cccc3c2N)cc(OC)c1OC`, for which the inhibition in experiment [2] amounted to 39%. The compound further yielded an IC50 in [3] of 2100 nM.

Consider `COc1cc(C(=O)c2cc3cc(NC(=O)CI)cc(OC)c3s2)cc(OC)c1OC`, for which the IC50 stood at 200 nM in [8]; 310 nM in experiment [4]; 330 nM in experiment [5]; 410 nM in [6]; 370 nM in [7].

Consider `COc1cc(C(=O)c2cc3cc(NC(=O)CI)ccc3s2)cc(OC)c1OC`, for which the IC50 came out at 1500 nM in [8], 330 nM in experiment [5], 1400 nM in [6] and 2100 nM in experiment [7].

In turn, `COc1cc(C(=O)c2cc3cc(N)ccc3s2)cc(OC)c1OC` returned an inhibition in experiment [2] of 65%. The IC50 in experiment [3] is 3200 nM; in experiment [8] it was 13 nM; in [4], 11 nM; in experiment [5], 18 nM; in [6], 0.78 nM; in experiment [7], 2.8 nM.

For the compound `COc1ccc(C(=O)c2cc3cc(N)cc(OC)c3s2)cc1OC`, the IC50 in [8] stood at 1600 nM; in experiment [4], 1400 nM; in experiment [5], 1700 nM; in experiment [6] it was 1900 nM; in [7], 2200 nM.

For the compound `COc1cc(C(=O)c2cc3cc(N(C)C)cc(OC)c3s2)cc(OC)c1OC`, the IC50 was determined as 360 nM in [8], 980 nM in experiment [5] and 1100 nM in experiment [7].

In the case of `C=C(Br)C(=O)Nc1cc(OC)c2sc(C(=O)c3cc(OC)c(OC)c(OC)c3)cc2c1`, the IC50 in experiment [8] came out at 760 nM; in [4], 260 nM; in [5], 280 nM; in experiment [6], 96 nM; in [7], 200 nM.

Consider `COc1cc(C(=O)c2sc3c(OC)cc(N)cc3c2C)cc(OC)c1OC`, for which the inhibition was 90% in experiment [1] and 95% in [2]. Also, the IC50 was 480 nM in experiment [3]; 13 nM in experiment [8]; 14 nM in experiment [5]; 12 nM in experiment [6]; 15 nM in [7].

In [2], `COc1cc(C(=O)c2sc3ccc(N)cc3c2C)cc(OC)c1OC` showed an inhibition of 78%. The IC50 in experiment [3] turned out to be 1300 nM; in experiment [8], 100 nM; in experiment [4], 72 nM; in experiment [5], 100 nM; in experiment [6] it was 8 nM; in [7], 200 nM.

Consider `COc1cc(C(=O)c2cc3cc(NC(=O)CBr)ccc3s2)cc(OC)c1OC`, for which the IC50 in experiment [8] worked out at 1600 nM; in experiment [4], 260 nM; in [5] it was 960 nM; in [6], 1400 nM; in [7] it was 1700 nM.

Regarding `COc1cc(C(=O)c2cc3cc(NC(=O)CCl)cc(OC)c3s2)cc(OC)c1OC`, the IC50 in experiment [8] came to 100 nM; in experiment [4] it was 72 nM; in experiment [5] it was 78 nM; in [7] it was 200 nM.
